Published values collected from several papers.
Target: Tyrosine-protein kinase FRK (FRK, Homo sapiens, UniProt P42685)

SMILES | test | conditions | endpoint | value
Cc1nn(C)cc1-c1nc2c(N3CCN(Cc4ccc(Cl)cc4)CC3)c(Cl)cnc2[nH]1 | binding, competition with immobilised ligand | 1 µM | remaining binding | 100%
Cn1cc(-c2cccc(N3CCc4c(sc5c4CC(C)(C)C5)C3=O)c2CO)cc(Nc2ccncn2)c1=O | enzyme activity, inhibitor | 1 µM | inhibition | 9%
Nc1ncc(-c2nc(N3CCOCC3)nc(N3CCOCC3)n2)c(C(F)F)n1 | binding, competition with immobilised ligand | 10 µM | remaining binding | 100%
O=c1[nH]c2ccccc2n1C1CCN(Cc2ccc(-c3[nH]c4cc5ncnc5cc4nc3-c3ccccc3)cc2)CC1 | cell-free assay | 0.5 µM | remaining signal | 102%
Cn1cncc1[C@](O)(COc1ccc(C#N)cc1-c1ccc(OC(F)(F)F)cc1)c1ccc(C#N)cc1 | cell-free assay, competition with immobilised ligand | 1 µM | remaining binding | 100%
Cn1cc(-c2cc(F)cc(N3CCn4c(cc5c4CCCC5)C3=O)c2CO)cc(Nc2ccc(N3CCN(C4COC4)CC3)cn2)c1=O | enzyme activity, inhibitor | 0.1 µM | inhibition | 15%
CC(C)(C)c1cc(C=C(C#N)C#N)cc(Br)c1O | enzyme activity, inhibitor | 0.5 µM | remaining activity | 99.3%
N#CC1(c2ccccn2)CCN(Cc2cc(C(=O)O)c(=O)n3ccccc23)CC1 | cell-free assay, competition with immobilised ligand | 1 µM | remaining binding | 100%
COc1cc(Nc2ncc(F)c(Nc3ccc4c(n3)NC(=O)C(C)(C)O4)n2)cc(OC)c1OC | binding, competition with immobilised ligand | 10 µM | inhibition | 96%
COc1ncccc1-c1cnn2ccc(N3CCN(C(=O)OC(C)C)CC3)nc12 | binding, competition with immobilised ligand | 1 µM | remaining binding | 63%
